Shown are actives, neighbours in structure and some others; about 1.7% of the full set was active somewhere.
Vif inh – HIV Vif inhibition; HEK293T cells, Vif self-association by quenched fluorescence, imaging, 24 h; AID 602346; inhibition, % at 7.49 µM; actives 0.35% (n = 340,000); in the data active = inhibition above about 50%, passing the limit was not always enough; inconclusive = no clear call, values can overlap the other calls; inactive = below about 31%
NTR1 agonist – NTR1 (human) agonism; P30989; NTR1-U2OS beta-arrestin-GFP spot imaging, agonist mode; activation, % at 20 µM; actives 0.17% (n = 330,000); AID 493036;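 active = activation at or above 40% of the spot to cytoplasm intensity ratio, with at least 20 cells analyzed; inconclusive = wells under 20 cells, flagged as cytotoxic or low count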
V-ATPase pHluor – alters yeast V-ATPase proton transport; actives 0.37% (n = 350,000); AID 504577; response, % at 10 µM; S. cerevisiae, pHLuorin cytosolic pH fluorescence; in the data active = response mostly above about 7.3%, no sharp cut-off; inactive = mostly below about 5.4%; note: actives read high
SR-BI HDL uptake – inhibitors of mouse SR-BI mediated HDL lipid uptake. AID 488896. inhibition, % at 12.5 µM. ldlA[mSR-BI] CHO cells, DiI-HDL uptake fluorescence, 3 h. actives 0.96% (n = 320,000);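 active = mean replicate inhibition of at least 70% and a set share of replicates each scoring 70 or more; inconclusive = meets just one of the two criteria; inactive = fails both criteria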
Target sequence (Q61009 whole entry, looked up): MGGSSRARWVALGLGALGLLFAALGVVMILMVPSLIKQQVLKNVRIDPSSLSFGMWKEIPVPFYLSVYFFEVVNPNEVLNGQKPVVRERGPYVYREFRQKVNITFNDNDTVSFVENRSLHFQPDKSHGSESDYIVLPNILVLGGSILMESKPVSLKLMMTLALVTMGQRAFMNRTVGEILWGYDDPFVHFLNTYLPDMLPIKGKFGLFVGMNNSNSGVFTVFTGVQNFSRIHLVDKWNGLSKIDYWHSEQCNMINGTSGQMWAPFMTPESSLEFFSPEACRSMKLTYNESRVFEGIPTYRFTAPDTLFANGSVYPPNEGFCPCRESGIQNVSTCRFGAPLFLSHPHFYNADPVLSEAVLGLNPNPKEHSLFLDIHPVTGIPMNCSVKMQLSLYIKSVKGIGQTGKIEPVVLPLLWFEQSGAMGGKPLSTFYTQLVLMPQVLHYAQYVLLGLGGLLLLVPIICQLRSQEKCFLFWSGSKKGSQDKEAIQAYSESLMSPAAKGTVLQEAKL
CaV13 ICDI inh – Disruptors of the CACNA1D IQ motif to Ca2+-dependent inactivation inhibitor domain association, primary screening, Förster resonance energy transfer in intact living …; actives 0.098% (n = 340,000); HEK cells, CFP/YFP FRET ICDI-IQ, plate reader, 10 min; percent FRET-ratio fall versus neutral wells; AID 743397; inhibition, % at 12.3 µM;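 active = mean replicate inhibition of at least 30% and at least 1% of replicates passing that level; inconclusive = only one of the two criteria is met; inactive = neither criterion is met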
SR-BI DiI-HDL act – SR-BI HDL lipid transfer activation; CHO ldlA[mSR-BI] cells, DiI-HDL uptake fluorescence, 3 h; 100 = double the neutral-control signal; activation, % at 12.5 µM; actives 0.096% (n = 320,000);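 active = mean replicate activation of at least 60% and every replicate at or above 60%; inconclusive = mean or all-replicate condition met, but not both; inactive = mean below 60% and not all replicates reaching 60%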
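Assay system: CHO ldlA[mSR-BI] cells, LDL receptor-null, SR-BI overexpressing; medium: Ham's F12 with 0.5% BSA, HEPES 25 mM, pH 7.4; also added: DiI-HDL 10 µg/mL; timing: 3 h uptake period with compound, 37 °C; signal: DiI fluorescence, bottom read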
Each line names hits and unclear results; the compound was inactive in the other large screens.

NS(=O)(=O)c1ccc(N/N=C/c2cn(-c3ccccc3)nc2-c2cccs2)c([N+](=O)[O-])c1	SR-BI HDL uptake 104
COc1ccc(CCNC(=O)CSc2cn(Cc3cccc(C)c3)c3ccccc23)cc1OC	CaV13 ICDI inh 49
Cc1cc(C)c(C(=O)CSC2=NC(N)=C(C#N)C3(CCCCC3)C2C(N)=O)cc1C (stereo not given)	none
COc1ccc(OCc2cnc(Cl)s2)cc1	Vif inh 55 (no result: CaV13 ICDI inh)
CCc1ccc(NC(=O)CSc2nc3ccccc3nc2N2CCCC2)cc1	none
COCCN1C[C@@H](CO)O[C@@H](n2cnc3c(NCCN(C)C)ncnc32)C1	none (no result: Vif inh, NTR1 agonist, V-ATPase pHluor, SR-BI HDL uptake, SR-BI DiI-HDL act)
Cc1ccc(NC(=O)c2cc3c(=O)oc4ccc(C)cc4c3s2)nc1	none (no result: Vif inh, V-ATPase pHluor, SR-BI HDL uptake, CaV13 ICDI inh, SR-BI DiI-HDL act)
Cc1cc[n+](-c2ccccc2)c2ccccc12	none
CC(=O)c1ccc(NC(=O)C(C)Sc2nnc(C3CC3)n2C2CC2)cc1 (stereo not given)	SR-BI HDL uptake 76.4
COC(=O)c1ccc(NC(=O)c2cc(-c3ccccn3)nc3ccccc23)cc1	Vif inh 62.3
O=C(NC1CCSC1)c1cccc(Cl)c1 (stereo not given)	none
Cc1ccc(Nc2nc(N/N=C/c3c[nH]c4ccccc34)nc(N3CCOCC3)n2)cc1	SR-BI HDL uptake 110
COc1ccc(-c2[nH]c(-c3ccc(C)cc3)nc2SCC(=O)NC2CCCC2)cc1	SR-BI HDL uptake 80
CCOc1nc(Nc2ccc(OC)c(Cl)c2)nc(N2CCN(c3ccc(OC)cc3)CC2)n1	SR-BI HDL uptake 79
CC(C)(C)OC(=O)NCCCC[C@H](NC(=O)c1[nH]cnc1C(=O)N[C@@H](Cc1ccccc1)C(=O)OC(C)(C)C)C(=O)OC(C)(C)C	SR-BI DiI-HDL act 64.0
O=C(Nc1ccc2ncccc2c1)Nc1ccc2ncccc2c1	none
COc1ccc2nc(NC(=O)c3cccc(-c4cc5ccccc5oc4=O)c3)sc2c1	SR-BI HDL uptake 77.3
CC(C)c1ccc(-c2nc(N3CCCCCC3)nc3n[nH]c(N)c23)cc1	SR-BI HDL uptake 90
CCOc1nc(Nc2ccc(F)cc2)nc(N2CCN(c3ccc(OC)cc3)CC2)n1	none
COc1ccccc1/C=N/NC(=O)c1[nH]c(C)c(C(=O)N/N=C/c2ccccc2OC)c1C	SR-BI HDL uptake 82.6
CCOc1ccccc1NC(=O)c1cc(-c2ccccn2)nc2ccccc12	SR-BI HDL uptake 75.2
CCN=C1S/C(=C/c2ccc(-c3ccc(F)cc3)o2)C(=O)N1CC	SR-BI HDL uptake 72
O=C(/C=C/c1ccco1)Oc1cc(Br)cc(/C=N/NC(=O)c2ccccc2O)c1	SR-BI HDL uptake 134 (no result: NTR1 agonist)
CC(C)OC(=O)c1c(NC(=O)Cn2cnc([N+](=O)[O-])n2)sc2c1CCCC2	SR-BI HDL uptake 74.9 (no result: SR-BI DiI-HDL act)
Cc1ccccc1-c1nc(CS(=O)CC(=O)NC2CCCC2)c(C)o1 (stereo not given)	none
CCC1(c2ccccc2)NC(=O)N(CC(=O)NNC(=O)c2ccc(F)cc2)C1=O (stereo not given)	none
COc1ccc([C@@H]2CC=C(C(=O)O)[C@H](c3ccc(Cl)cc3)N2S(=O)(=O)c2ccc(C)cc2)cc1OC	none
COc1ccc(-c2nc3cc(C)c(Br)c(C)n3c2Cc2ccsc2)cc1OC	none (no result: Vif inh, NTR1 agonist, V-ATPase pHluor, SR-BI HDL uptake, SR-BI DiI-HDL act)
O=C(O)COn1c(-c2ccccc2)nc2ccc(Cl)cc21	none
O=C(NNC(=O)c1ccccc1OCc1ccc(F)cc1)c1ccccc1O	SR-BI HDL uptake 125
C(=C/c1nccc2c1[nH]c1ccccc12)/c1ccc2c(c1)OCO2	Vif inh 72 (no result: NTR1 agonist)
O=C(Nc1cc2c3c(c1)C1CCCC1CN3CC1CCCC21)c1ccccc1 (stereo not given)	SR-BI HDL uptake 80
COc1cc2c(cc1NC(=O)c1cc(-c3cccnc3)nc3ccc(C)cc13)oc1ccccc12	SR-BI HDL uptake 78
COc1ccc(-n2c(N)cc(=O)nc2SCC(=O)NC2CCCCC2)cc1	none (no result: NTR1 agonist)
COc1cccc2sc(Nc3nc(-c4ccncc4)cs3)nc12	SR-BI HDL uptake 80
C[C@H](O)[C@@H]1C(=O)N2CCc3c([nH]c4cccc(-c5ccccc5)c34)[C@@H]2C[C@@H]1N(C)C(=O)c1ccco1	none (no result: Vif inh, NTR1 agonist, V-ATPase pHluor, SR-BI HDL uptake, SR-BI DiI-HDL act)
Cc1[nH]n(-c2ccccc2)c(=O)c1/C=N/NC(=O)c1ccc(O)cc1O	none (no result: CaV13 ICDI inh)
Fc1cc(NC(=S)NCc2ccc(CNC(=S)Nc3ccc(Cl)c(F)c3)cc2)ccc1Cl	SR-BI HDL uptake 73.3
Nc1ccc(Nc2nc(-c3cccs3)cs2)cc1	SR-BI HDL uptake 99.9
C=CCN1C(=O)/C(=C2/Sc3ccccc3N2CC)SC1=S	Vif inh 85
CCC1=NN(C(=O)c2ccc(Br)cc2)C(O)(c2ccccc2)C1 (stereo not given)	SR-BI HDL uptake 80
CCOC(=O)CSc1nc(C2CC2)cc(-c2ccc(F)cc2)c1C#N	SR-BI HDL uptake 72 (no result: CaV13 ICDI inh)
CCN(CCO)Cc1csc2ccc(Cl)cc12	SR-BI DiI-HDL act 70.0
CC(=O)Nc1ccc(-c2ccnc3c2CC(C(=O)NCc2ccccc2)O3)cc1 (stereo not given)	Vif inh 66.0 (no result: NTR1 agonist, V-ATPase pHluor, SR-BI HDL uptake, SR-BI DiI-HDL act)
COc1ccc(Nc2nc3ccccc3c(=O)[nH]2)cc1	none
CC(=O)N1CCN(S(=O)(=O)c2cccc(C(=O)NCCC3=CCCCC3)c2)CC1	none
Cc1ccc(S(=O)(=O)N2[C@@H](c3ccc(Cl)cc3)C(C(=O)OC(C)(C)C)=CC[C@H]2c2ccc(Cl)c(Cl)c2)cc1	none (no result: NTR1 agonist, V-ATPase pHluor, SR-BI HDL uptake, SR-BI DiI-HDL act)
CCOC(=O)N1CCN(C2CCCN(C(=O)c3ccccc3C(F)(F)F)C2)CC1 (stereo not given)	none
Cc1c(C)c(C)c(S(=O)(=O)N2CCSCC2)c(C)c1C	V-ATPase pHluor 20.0
CC(=O)Nc1ccc(C(=O)N/N=C/c2ccccc2OCc2ccccc2)cc1	SR-BI HDL uptake 79
C[C@H](NC(=O)N1CCn2c1nc1ccccc12)C(=O)NCc1ccccc1	none
CC(C)(C)OC(=O)NCCCC[C@H](NC(=O)c1nc[nH]c1C(=O)NCc1ccccc1)C(=O)OC(C)(C)C	none
CS(=O)(=O)c1cccc(NC(=O)c2ccc(Cl)c(Cl)c2)c1	SR-BI HDL uptake 83
O=[N+]([O-])c1ccc2nc(-c3ccccc3)n(OCc3ccc(Cl)cc3)c2c1	SR-BI HDL uptake 77.6
O=C1CC(SC(=Nc2ccccc2)Nc2ccccc2)C(=O)N1c1cccc2ccccc12 (stereo not given)	SR-BI HDL uptake 93 (no result: V-ATPase pHluor)
Nc1ccc(-c2cnc[nH]2)cc1[N+](=O)[O-]	none
O=C(COC(=O)C(Cc1ccccc1)NC(=O)c1cccs1)NCc1ccccc1 (stereo not given)	Vif inh 59
CC(=O)CSc1ccc(C(=O)O)cn1	none
Cc1ccccc1C(=O)N[C@H](C(=O)N1CCC[C@H]1C(=O)NC1CCCC1)c1ccccc1	none (no result: Vif inh, NTR1 agonist, V-ATPase pHluor, SR-BI HDL uptake, SR-BI DiI-HDL act)
C=CCN1C(=O)c2n[nH]c(COC)c2C1c1ccc(F)cc1 (stereo not given)	none (no result: Vif inh, NTR1 agonist, V-ATPase pHluor, SR-BI HDL uptake, SR-BI DiI-HDL act)
CN(C)c1ccc(C(O)Cc2nc3ccccc3n2C)cc1 (stereo not given)	Vif inh 120
COc1ccc(-c2cc(=O)oc3cc(OC(C)C(=O)NCc4ccccn4)ccc23)cc1 (stereo not given)	none (no result: CaV13 ICDI inh)
CC(=O)N1CCN(S(=O)(=O)c2cccc(C(=O)NNC(=O)c3ccc(Br)cc3)c2)CC1	none (no result: NTR1 agonist)

Screening data: PubChem BioAssay, several laboratories
